ChEMBL document CHEMBL1138290 (J Med Chem, 2007)

Assays:
[1] = test system: K562; assay: Antiproliferative activity against human K562 cells after 48 hrs; type: functional, cell-based; settings: K562, 48 h
Summary of the method: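 Growth of K562 cells measured by counting cells with a hemocytometer after 48 h (2 days) of drug treatment. IC50 is the mean of at least three independent determinations.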

[2] = biological target: Tubulin (Sus scrofa, UniProt P02554+P02550); assay: Inhibition of porcine brain tubulin polymerization
[3] = Cell cycle arrest in KB/HeLa cells assessed as accumulation at G2/M phase after 24 hrs by flow cytometric analysis; type: functional, cell-based; settings: Homo sapiens
Summary of the method: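 Subconfluent KB/HeLa cells exposed to a range of compound concentrations for 24 h. Cell cycle phase distribution determined by flow cytometry. Experiments run at least in duplicate (n = 2).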

COc1ccc(S(=O)(=O)Oc2c3cccc(Cl)c3cc3c(Cl)cccc23)cc1
IC50 [1]: 1700 nM
IC50 [2]: > 10000 nM

COc1ccc(C=C2c3ccccc3C(=O)c3ccccc32)cc1O
EC50 [3]: 200 nM

COc1cccc(S(=O)(=O)Oc2c3ccccc3cc3ccccc23)c1
IC50 [1]: 480 nM
IC50 [2]: 390 nM

COc1ccc(S(=O)(=O)Oc2c3c(nc4ccccc24)CCCC3)cc1
IC50 [1]: 830 nM
IC50 [2]: > 10000 nM

COc1ccc(S(=O)(=O)Oc2c3c(Cl)cccc3cc3cccc(Cl)c23)cc1
IC50 [1]: 10000 nM
IC50 [2]: > 10000 nM

CN(C)c1ccc(S(=O)(=O)Oc2c3ccccc3cc3sccc23)cc1
IC50 [1]: 80 nM
IC50 [2]: 940 nM

CNc1ccc(S(=O)(=O)Oc2c3ccccc3cc3sccc23)cc1
IC50 [1]: 50 nM
IC50 [2]: 290 nM

Cc1ccc(S(=O)(=O)Oc2c3ccccc3cc3sccc23)cc1
IC50 [1]: 440 nM
IC50 [2]: 1050 nM

O=S(=O)(Oc1c2ccccc2cc2sccc12)c1ccc(NO)cc1
IC50 [1]: 400 nM

Cc1cccc(S(=O)(=O)Oc2c3ccccc3cc3sccc23)c1
IC50 [1]: 530 nM
IC50 [2]: 740 nM

COc1cccc(S(=O)(=O)Oc2c3ccccc3cc3sccc23)c1
IC50 [1]: 250 nM
IC50 [2]: 290 nM

Nc1ccc(S(=O)(=O)Oc2c3ccccc3cc3sccc23)cc1
IC50 [1]: 130 nM
IC50 [2]: 710 nM

O=S(=O)(Oc1c2ccccc2cc2sccc12)c1ccccc1
IC50 [1]: 800 nM
IC50 [2]: > 14000 nM

COc1ccc(S(=O)(=O)Oc2c3ccccc3c(Cl)c3ccccc23)cc1
IC50 [1]: 350 nM

COc1cc(N)ccc1S(=O)(=O)Oc1c2ccccc2cc2sccc12
IC50 [1]: 280 nM

O=[N+]([O-])c1ccc(S(=O)(=O)Oc2c3ccccc3cc3sccc23)cc1
IC50 [1]: 2300 nM
IC50 [2]: > 14000 nM

COc1ccc(S(=O)(=O)Oc2c3ccccc3cc3sccc23)cc1OC
IC50 [1]: 170 nM
IC50 [2]: 1270 nM

COc1cc([N+](=O)[O-])ccc1S(=O)(=O)Oc1c2ccccc2cc2sccc12
IC50 [1]: 1400 nM
